# Source: PubChem BioAssay
# Activity calls are given as the source filed them.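 Rule for the calls, unless noted: active = GFP response above 150% of the DMSO level; inconclusive = fewer than 70 events counted for a yeast strain; inactive = the rest.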
# Tests used:
# [1] = RPL19A-GFP modulators, yeast TOR pathway, confirmation, cell-based, S. cerevisiae, flow cytometry, cherry picks, mother/daughter gates (AID 2270;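 active = GFP response below 50% of the DMSO control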); settings: S. cerevisiae RPL19A-GFP strain, 3 h, at 10 µM, stronger effect = lower value, 100 = same GFP as DMSO wells
# [2] = LAP4-GFP expression modulators in yeast, confirmation, cell-based, cherry picks, flow cytometry, mother/daughter gates (AID 2271;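 active = GFP response above 150% of the DMSO control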;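 note: ratio of sample to DMSO plate mean so 100% equals DMSO level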); settings: S. cerevisiae LAP4-GFP strain, 3 h, at 10 µM, stronger effect = higher value, 100 means same as DMSO control
# How it was run: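 Material: Alexa Fluor 633-labelled Saccharomyces cerevisiae GFP-fusion strain, single-plex | Amount: Yeast cells seeded at OD600 of 0.2 | Buffer or medium: SC growth medium | Schedule: 3 h exposure, 30 °C | Measured by: HT flow cytometry, GFP fluorescence channel | Evaluation: % GFP response vs DMSO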
# [3] = modulators of MEP2-GFP levels in yeast, confirmation, S. cerevisiae, flow cytometry GFP, cherry picks (AID 2272;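 active = GFP response above 150% of the DMSO control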;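 note: ratio of well signal to plate DMSO mean so 100% equals DMSO level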); settings: S. cerevisiae MEP2-GFP strain, 3 h, at 10 µM, stronger effect = higher value
# [4] = AGP1-GFP expression modulators, hit retest, confirmation, cell-based, flow cytometry, S. cerevisiae, cherry picks (AID 2273);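 note: median GFP channel fluorescence over the whole cell population gate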; settings: S. cerevisiae AGP1-GFP strain, 3 h, at 10 µM
# [5] = modulators of CIT2-GFP expression in yeast, confirmation, S. cerevisiae, GFP fusion, cherry picks, mother/daughter gates (AID 2274); settings: S. cerevisiae CIT2-GFP strain, flow cytometry, 3 h, at 10 µM, stronger effect = higher value
# [6] = measured here: daughter cell gate
# [7] = measured here: mother cell gate
# [8] = measured here: daughter cell gate response
# [9] = measured here: mother cell gate response
Compound,GFP response vs DMSO [1],"GFP response vs DMSO [1, 6]","GFP response vs DMSO [1, 7]",GFP response relative to DMSO [2],"GFP response relative to DMSO [2, 8]","GFP response relative to DMSO [2, 9]",GFP response vs DMSO [3],"GFP response, % of DMSO [4]","GFP response, % of DMSO [5]","GFP response, % of DMSO [5, 6]","GFP response, % of DMSO [5, 7]"
COc1ccc(-c2csc(N(CC(C)C)C(=O)c3ccco3)n2)cc1,98.2% (inactive),100%,97.7%,101% (inactive),101%,100%,101% (inactive),100% (inactive),98.6% (inactive),101%,97.1%
Cc1ccc(S(=O)(=O)N2C3C=CC(C3)C2C(=O)O)cc1 (configuration not stated),96% (inactive),97.6%,95.2%,95.3% (inactive),96%,94.4%,106% (inactive),98.4% (inactive),97.2% (inactive),97.6%,98.2%
COc1cc(/C=C/c2ccc3c(Br)cc(Br)c(O)c3n2)ccc1O,101% (inactive),107%,102%,107% (inactive),106%,108%,108% (inactive),98.6% (inactive),99.7% (inactive),105%,89.8%
CCOc1ccc(C(Nc2cccnc2)c2cc(Cl)c3cccnc3c2O)cc1 (configuration not stated),99.6% (inactive),104%,95.6%,164% (active),144%,170%,122% (inactive),93.9% (inactive),101% (inactive),108%,94.9%
CN1C(=O)c2cccc3c(Cl)ccc(c23)C1=O,97.8% (inactive),95.7%,98%,107% (inactive),107%,107%,105% (inactive),92.4% (inactive),97.3% (inactive),95.6%,98.1%
CCOc1ccc(N2C(=O)C(Cl)=C(Nc3ccccc3O)C2=O)cc1,97.4% (inactive),98%,98.1%,103% (inactive),99.3%,105%,104% (inactive),96.7% (inactive),97.8% (inactive),100%,95.6%
COc1cc(NC(=O)c2ccccc2F)ccc1NC(=O)c1cc2ccccc2o1,87.2% (inactive),90.2%,88.8%,97% (inactive),97.5%,97.3%,107% (inactive),101% (inactive),100% (inactive),97.4%,98.1%
CNC(=O)/C(C#N)=C/c1c(N2CCCCCC2)nc2ccccn2c1=O,98.7% (inactive),100%,98.2%,104% (inactive),104%,106%,112% (inactive),98.6% (inactive),108% (inactive),110%,108%
O=C(O)c1ccc2ccc3ccccc3c2c1,96.6% (inactive),94.2%,95%,99.5% (inactive),97.5%,98.4%,96.8% (inactive),105% (inactive),122% (inactive),121%,121%
Cc1ccccc1NC(=O)CC1SC(=O)N(c2ccccc2)C1=O (configuration not stated),94.9% (inactive),97.3%,91%,131% (inactive),127%,133%,112% (inactive),104% (inactive),104% (inactive),108%,94.9%
CCn1c(=O)c(C(=O)Nc2ccccc2C)c(O)c2ccccc21,97.8% (inactive),98.1%,97.9%,102% (inactive),102%,99.3%,105% (inactive),96% (inactive),96.9% (inactive),99.1%,96.1%
COc1cc(OC)cc(-c2nc(-c3ccccc3OC)no2)c1,97.8% (inactive),99.3%,95.6%,97.7% (inactive),97.5%,101%,114% (inactive),108% (inactive),107% (inactive),108%,107%
CCN(CC)c1ccc(/C=C/c2ccc3ccc(OC)cc3[n+]2CC)cc1,102% (inactive),101%,101%,117% (inactive),113%,119%,133% (inactive),98.9% (inactive),107% (inactive),110%,104%
CC1CN(c2nc3ccccn3c(=O)c2/C=C(\C#N)C(=O)N2CCOCC2)CC(C)O1 (configuration not stated),98.5% (inactive),99.3%,98.4%,102% (inactive),97.5%,104%,101% (inactive),95% (inactive),100% (inactive),99.3%,102%
Cc1cc(=O)n2c3c(sc2n1)C(=O)N(Cc1ccccc1)C3=O,94.3% (inactive),94.5%,94%,152% (active),140%,161%,103% (inactive),105% (inactive),81% (inactive),87.3%,74.8%
CCc1ccc(C(=O)/C=C/c2ccc([N+](=O)[O-])o2)cc1,104% (inactive),108%,103%,146% (inactive),141%,152%,180% (active),99.1% (inactive),154% (active),156%,148%
O=C(c1cccc2ccccc12)N1CCN(c2ccccc2F)CC1,97.8% (inactive),92.9%,95.7%,102% (inactive),99.1%,102%,101% (inactive),102% (inactive),94.4% (inactive),92%,93.2%
O=C(O)c1ccc2c3c(ncnc13)-c1ccccc1C2=O,113% (inactive),95.3%,107%,135% (inactive),130%,134%,135% (inactive),105% (inactive),123% (inactive),105%,117%
CCCOc1ccc(N2C(=O)CC(SCCN)C2=O)cc1 (configuration not stated),93.5% (inactive),92.9%,94.6%,101% (inactive),102%,99.3%,98.3% (inactive),92.3% (inactive),98.3% (inactive),101%,96.1%
CC(=O)Nc1ccc(S(=O)(=O)NC(CC(=O)NCCC2=CCCCC2)C(C)C)cc1 (configuration not stated),99.8% (inactive),99.4%,101%,99.2% (inactive),99.2%,96.1%,102% (inactive),101% (inactive),101% (inactive),101%,101%
Cc1cc(C)c2c(c1)/C(=C/C(=O)c1ccc(Br)s1)C(=O)N2,104% (inactive),102%,103%,99.5% (inactive),101%,102%,105% (inactive),97.8% (inactive),94.4% (inactive),93.8%,94.4%
COc1cc(/C=C2\N=C(c3ccccc3)OC2=O)ccc1OCc1c(C)no[n+]1[O-],103% (inactive),101%,103%,96.5% (inactive),97.9%,96.5%,104% (inactive),97.5% (inactive),99.3% (inactive),100%,96.8%
COc1cc(/C=C2\C(=O)N(CCC#N)N=C2C)c(Br)cc1OC(C)C,105% (inactive),103%,102%,165% (active),145%,168%,107% (inactive),100% (inactive),93.9% (inactive),94.8%,90.2%
COc1ccc(C(=O)/C=C2/C(=O)Nc3ccccc32)cc1,86.7% (inactive),88.1%,82.7%,133% (inactive),122%,139%,96.2% (inactive),95.4% (inactive),98.3% (inactive),97.2%,91.4%
O=C1C2C3C=CC(CO)(O3)C2C(=O)N1c1ccc(-c2ccccc2)cc1 (configuration not stated),109% (inactive),103%,94.9%,334% (active),156%,304%,103% (inactive),97.8% (inactive),91.5% (inactive),97.4%,82.1%
N#Cc1nccnc1S(=O)(=O)c1cccs1,96.2% (inactive),99.5%,94.6%,166% (active),149%,162%,106% (inactive),96.1% (inactive),103% (inactive),103%,98.2%
COc1ccc(-c2csc(NC(=O)c3ccco3)n2)cc1,98.4% (inactive),96.7%,97.8%,109% (inactive),102%,109%,104% (inactive),91.9% (inactive),99.3% (inactive),100%,96.8%
